Measurements: ChEMBL document CHEMBL4732211, “Multifunctional agents based on benzoxazolone as promising therapeutic drugs for diabetic nephropathy” (Eur J Med Chem, 2021)
Activity calls are given as the source filed them. The rule behind the calls is not given here.

What was measured:
Mus musculus [1] = assay: Antidiabetic activity in STZ-induced Kunming mouse model of diabetes assessed as reduction in blood glucose level at 160 mg/kg, po administered daily via gavage for 8 weeks and measured at week 8; assay type: functional; conditions: 1344 h
Mus musculus [2] = assay: Antioxidant activity in STZ-induced diabetic Kunming mouse assessed as reduction in liver MDA level at 160 mg/kg, po administered daily via gavage for 8 weeks and measured at 6 hrs post-final drug dose relative to STZ-treated group; assay type: functional; conditions: 1344 h
Mus musculus [3] = assay: Reno-protective activity in STZ-induced Kunming mouse model of diabetes assessed as urinary total protein excretion at 160 mg/kg, po administered daily via gavage for 8 weeks and measured at week 8 relative to control; assay type: functional
Mus musculus [4] = assay: Antioxidant activity in STZ-induced diabetic Kunming mouse assessed as increase in GSH level in kidney at 80 mg/kg, po administered QD via gavage for 4 weeks and measured at 6 hrs post-final drug dose by microplate reader analysis; assay type: functional
Mus musculus [5] = assay: Reno-protective activity in STZ-induced Kunming mouse model of diabetes assessed as reduction in urinary total protein excretion at 80 mg/kg, po administered QD via gavage for 4 weeks and measured at week 2 to 4; assay type: functional, organism-based; conditions: time 2-4 weeks
Rattus norvegicus = species on record: Rattus norvegicus; assay: Selectivity index, ratio of IC50 for Wistar rat kidney ALR1 to IC50 for Wistar rat lens ALR2
How it was run: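 Aldose reductases (ALR2, ALR1) prepared from Wistar rats (200-250 g). NADPH loss followed at 340 nm for 4 min after substrate start, following 10 min preincubation. ALR2: pH 6.2 phosphate, 30 °C, NADPH 0.10 mM, D,L-glyceraldehyde 10 mM. ALR1: pH 7.2, 37 °C, NADPH 0.12 mM, D-glucuronate 20 mM. 0.5% DMSO; non-enzymatic rate subtracted. IC50 from log dose-response with ≥3 concentrations (20-80% inhibition), triplicate.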

Mus musculus [6] = assay: Reno-protective activity in STZ-induced Kunming mouse model of diabetes assessed as reduction in albumin to creatinine ratio at 160 mg/kg, po administered daily via gavage for 8 weeks; assay type: functional; conditions: 1344 h
Mus musculus [7] = assay: Reno-protective activity in STZ-induced Kunming mouse model of diabetes assessed as urinary total protein excretion at 80 mg/kg, po administered daily via gavage for 8 weeks and measured at week 8 relative to control; assay type: functional
Mus musculus [8] = assay: Reno-protective activity in STZ-induced Kunming mouse model of diabetes assessed as glomerular atrophy and inflammatory cell infiltration at 160 mg/kg, po administered daily via gavage for 8 weeks by H and E staining based histological analysis; assay type: functional, organism-based
[9] = Inhibition of polyol pathway in STZ-induced Kunming mouse model of diabetes assessed as decrease in sorbitol level in kidney cortex at 80 mg/kg, po administered QD via gavage for 4 weeks and measured at 6 hrs post-final drug dose by fluorospectrophotometric analysis; assay type: functional; conditions: 672 h
[10] = Inhibition of polyol pathway in STZ-induced Kunming mouse model of diabetes assessed as decrease in sorbitol level in kidney cortex at 160 mg/kg, po administered daily via gavage for 8 weeks and measured at 6 hrs post-final drug dose by fluorospectrophotometric analysis; assay type: functional; conditions: 1344 h
Mus musculus [11] = assay: Reno-protective activity in STZ-induced Kunming mouse model of diabetes assessed as normal kidney structure at 80 mg/kg, po administered QD via gavage for 4 weeks by H and E staining based histological analysis; assay type: functional, organism-based
Mus musculus [12] = assay: Antioxidant activity in STZ-induced diabetic Kunming mouse assessed as rise in liver MDA level at 160 mg/kg, po administered daily via gavage for 8 weeks and measured at 6 hrs post-final drug dose relative to normal group; assay type: functional
Mus musculus [13] = assay: Antioxidant activity in STZ-induced diabetic Kunming mouse assessed as increase in GSH level in kidney at 80 mg/kg, po administered daily via gavage for 8 weeks and measured at 6 hrs post-final drug dose by microplate reader analysis; assay type: functional
[14] = target: Aldo-keto reductase family 1 member B1 (Rattus norvegicus, UniProt P07943); assay: Inhibition of Wistar rat lens ALR2 assessed as reduction in NADPH oxidation using D,L-glyceraldehyde and NADPH as substrate preincubated for 10 mins followed by substrate addition and measured for 4 mins by spectrophotometric analysis; assay type: tissue-based
Mus musculus [15] = assay: Antioxidant activity in STZ-induced diabetic Kunming mouse assessed as increase in GSH level in kidney at 160 mg/kg, po administered daily via gavage for 8 weeks and measured at 6 hrs post-final drug dose by microplate reader analysis; assay type: functional
Mus musculus [16] = assay: Antidiabetic activity in STZ-induced Kunming mouse model of diabetes assessed as reduction in blood glucose level at 160 mg/kg, po administered daily via gavage for 8 weeks and measured at week 4; assay type: functional; conditions: 672 h, time 4 weeks
Mus musculus [17] = assay: Antidiabetic activity in STZ-induced Kunming mouse model of diabetes assessed as reduction in blood glucose level at 160 mg/kg, po administered daily via gavage for 8 weeks and measured at week 6; assay type: functional; conditions: 1008 h, time 6 weeks
Mus musculus [18] = assay: Reno-protective activity in STZ-induced Kunming mouse model of diabetes assessed as reduction in albumin to creatinine ratio at 80 mg/kg, po administered daily via gavage for 8 weeks; assay type: functional; conditions: 1344 h
[19] = Antioxidant activity assessed as DPPH radical scavenging activity at 10 uM after 30 mins by spectrophotometric analysis; assay type: functional
How it was run: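 DPPH in methanol (1 mL, 0.025 mg/mL) plus methanol 1.9 mL and compound in methanol, final 100, 50 and 10 µM; absorbance at 517 nm. Scavenging % = 1 − (A_sample − A_blank)/A_control, where the blank is compound without DPPH. Trolox reference.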

Mus musculus [20] = assay: Reno-protective activity in STZ-induced Kunming mouse model of diabetes assessed as urinary total protein excretion at 160 mg/kg, po administered daily via gavage for 8 weeks and measured at week 6 relative to control; assay type: functional; conditions: time 6 weeks

- Ratio IC50 (Rattus norvegicus): 710
- IC50 [14]: 6.9 nM
SMILES: COc1cc(/C=C/c2cccc3c2oc(=O)n3CC(=O)O)ccc1O
- inhibition in vivo at 160 mg/kg (Mus musculus [1]): 20%
- inhibition in vivo at 160 mg/kg (Mus musculus [2]): 45%
- Activity (Mus musculus [3]): 58%
- Activity (Mus musculus [4]): 150%
- Activity (Mus musculus [5]): Active
- inhibition in vivo at 160 mg/kg (Mus musculus [6]): 79%
- Activity (Mus musculus [7]): 53%
- Activity (Mus musculus [8]): inactive
- inhibition in vivo at 80 mg/kg [9]: 24%
- inhibition in vivo at 160 mg/kg [10]: 18%
- Activity (Mus musculus [11]): Active
- Activity (Mus musculus [12]): 39%
- Activity (Mus musculus [13]): 170%
- Activity (Mus musculus [15]): 210%
- inhibition in vivo at 160 mg/kg (Mus musculus [16]): 23%
- inhibition in vivo at 160 mg/kg (Mus musculus [17]): 19%
- inhibition in vivo at 80 mg/kg (Mus musculus [18]): 67%
- Activity [19]: 22.7%
- Activity (Mus musculus [20]): 36%
